Measurements as given in ChEMBL document CHEMBL4020714, “Design, synthesis, and evaluation of curcumin derivatives as Nrf2 activators and cytoprotectors against oxidative death” (Eur J Med Chem, 2017).
Active and inactive are the calls of the source. The calls are words filed in the database; no cut-off is given here.

How the values were obtained:
Type in all cases: cell-based
[1] = target: T1, Nuclear factor erythroid 2-related factor 2 (Homo sapiens) (UniProt Q16236); test: (§1) Activation of Nrf2 in human HepG2 cells assessed as cytoprotection against t-BHP-induced oxidative cell death at 5 uM incubated for 24 hrs followed by compound removal with subsequent incubation with 900 uM of t-BHP for 6 hrs in presence of 10 uM GCL inhibitor BSO for 1 hr prior to compound treatment by MTT assay
T1 sequence (whole entry): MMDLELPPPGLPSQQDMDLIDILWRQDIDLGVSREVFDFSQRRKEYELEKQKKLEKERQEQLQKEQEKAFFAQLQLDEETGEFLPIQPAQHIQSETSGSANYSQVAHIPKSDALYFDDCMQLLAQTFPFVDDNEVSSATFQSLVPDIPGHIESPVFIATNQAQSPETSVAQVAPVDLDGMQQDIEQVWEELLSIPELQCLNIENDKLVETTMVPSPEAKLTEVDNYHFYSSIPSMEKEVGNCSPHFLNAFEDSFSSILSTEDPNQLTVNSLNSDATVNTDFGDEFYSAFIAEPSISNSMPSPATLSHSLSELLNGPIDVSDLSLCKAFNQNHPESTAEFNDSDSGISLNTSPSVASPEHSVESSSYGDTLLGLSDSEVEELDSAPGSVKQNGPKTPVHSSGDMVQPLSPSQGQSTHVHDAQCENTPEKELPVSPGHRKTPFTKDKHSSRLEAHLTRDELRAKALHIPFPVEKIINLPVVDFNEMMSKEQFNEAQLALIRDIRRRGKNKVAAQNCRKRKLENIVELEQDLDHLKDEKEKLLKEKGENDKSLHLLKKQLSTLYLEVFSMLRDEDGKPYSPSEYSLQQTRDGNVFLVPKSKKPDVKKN
In short: (§2)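 HepG2 cells (5×10^3/well) seeded and grown 24 h in 1640 medium with 10% FBS at 37 °C and 5% CO2. Compound is added for 24 h, then removed, and cells are challenged with 900 μM t-BHP for 6 h at 37 °C. MTT (0.5 mg/mL) is added for 4 h, formazan dissolved in DMSO, and absorbance read at 570 nm. Where used, inhibitors are added 1 h before compound. Mean ± SD of three independent experiments.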

[2] = target: c-Jun N-terminal kinase, JNK (Homo sapiens) (UniProt P45983+P53779+P45984); test: Induction of JNK phosphorylation in human HepG2 cells at 5 uM by Western blot analysis; conditions: TDE = time-dependent effect
In short: (§3)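 HepG2 cells (2×10^6/well) treated at the indicated concentrations and times. Whole-cell lysates, or nuclear and cytoplasmic fractions, are prepared and quantified by BCA. Samples are run at 40 μg/lane on 12% SDS-PAGE, transferred to nitrocellulose, probed with specific antibodies and HRP secondary (1/5000), and detected by ECL. Where used, LY294002 (15 μM), SP600125 (25 μM) or DTT (400 μM) is added 1 h before compound.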

[3] = target: T1, Nuclear factor erythroid 2-related factor 2 (Homo sapiens); test: Activation of Nrf2 in human HepG2 cells assessed as increase in HO-1 expression level after 3 hrs by Western blot analysis; in short: as §3
[4] = target: T1, Nuclear factor erythroid 2-related factor 2 (Homo sapiens); test: as §1, with “400” for “10”, “DTT” for “GCL inhibitor BSO”; in short: as §2
[5] = target: T1, Nuclear factor erythroid 2-related factor 2 (Homo sapiens); test: Activation of Nrf2 in human HepG2 cells assessed as increase in GCLC expression level at 5 uM in presence of 15 uM PI3K/Akt inhibitor LY294002 for 1 hr prior to compound treatment by Western blot analysis; in short: as §3
[6] = target: T1, Nuclear factor erythroid 2-related factor 2 (Homo sapiens); test: Activation of Nrf2 in human HepG2 cells assessed as cytoprotection against t-BHP-induced oxidative cell death incubated for 24 hrs followed by compound removal with subsequent incubation with 900 uM of t-BHP for 6 hrs by MTT assay; in short: as §2
[7] = target: T1, Nuclear factor erythroid 2-related factor 2 (Homo sapiens); test: as §1, with “25” for “10”, “JNK” for “GCL”, “SP600125” for “BSO”; in short: as §2
[8] = target: T1, Nuclear factor erythroid 2-related factor 2 (Homo sapiens); test: Activation of Nrf2 in human HepG2 cells assessed as increase in GCLC expression level after 3 hrs by Western blot analysis; in short: as §3
HepG2 = test: Cytotoxicity against human HepG2 cells assessed as reduction in cell viability at 5 uM after 24 hrs by MTT assay; conditions: hepg2, 24 h
In short: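 MTT viability in HepG2 cells (5×10^3/well) after 24 h exposure to compound at 5 μM. Formazan dissolved in DMSO and absorbance read at 570 nm. Mean ± SD of three independent experiments.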

[9] = target: T1, Nuclear factor erythroid 2-related factor 2 (Homo sapiens); test: Activation of Nrf2 in human HepG2 cells assessed as increase in GCLM expression level after 24 hrs by Western blot analysis; in short: as §3
[10] = target: T1, Nuclear factor erythroid 2-related factor 2 (Homo sapiens); test: Activation of Nrf2 in human HepG2 cells assessed as cytoprotection against t-BHP-induced oxidative cell death at 5 uM incubated for 24 hrs followed by compound removal with subsequent incubation with 900 uM of t-BHP for 6 hrs by MTT assay; in short: as §2
[11] = target: T1, Nuclear factor erythroid 2-related factor 2 (Homo sapiens); test: Activation of Nrf2 in human HepG2 cells assessed as increase in HO-1 expression level at 5 uM by Western blot analysis; conditions: TDE = time-dependent effect; in short: as §3
[12] = target: T1, Nuclear factor erythroid 2-related factor 2 (Homo sapiens); test: Activation of Nrf2 in human HepG2 cells assessed as increase in HO-1 expression level at 5 uM in presence of 25 uM JNK inhibitor SP600125 for 1 hr prior to compound treatment by Western blot analysis; in short: as §3
[13] = target: T1, Nuclear factor erythroid 2-related factor 2 (Homo sapiens); test: as §1, with “3” for “10”, “HO-1” for “GCL”, “ZnPP” for “BSO”; in short: as §2
[14] = target: T1, Nuclear factor erythroid 2-related factor 2 (Homo sapiens); test: Activation of Nrf2 in human HepG2 cells assessed as increase in cytosolic Nrf2 expression level at 5 uM after 12 hrs by Western blot analysis; in short: as §3
[15] = target: T1, Nuclear factor erythroid 2-related factor 2 (Homo sapiens); test: as §1, with “100 nM Nrf2” for “10 uM GCL”, “TRG” for “BSO”; in short: as §2
[16] = target: Kelch-like ECH-associated protein 1 (Homo sapiens) (UniProt Q14145); test: Induction of keap1-dependent Nrf2 stabilization in human HepG2 cells assessed as prolonged half life of Nrf2 at 5 uM pretreated for 3 hrs followed by coincubation with 5 ug/ml cycloheximide for 24 hrs by Western blot analysis relative to control
In short: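 HepG2 cells pretreated with or without 5 μM compound for 3 h, then given 5 μg/mL cycloheximide for the indicated periods (up to 24 h). Total lysates are immunoblotted for Nrf2. Half-life is obtained by fitting a single-phase decay model.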

[17] = target: T1, Nuclear factor erythroid 2-related factor 2 (Homo sapiens); test: Activation of Nrf2 in human HepG2 cells assessed as increase in nuclear Nrf2 expression level at 5 uM after 1 to 6 hrs by Western blot analysis; in short: as §3
[18] = target: Keap1/Nrf2 (Homo sapiens) (UniProt Q16236+Q14145); test: Inhibition of Keap1/Nrf2 interaction in human HepG2 cells assessed as decrease in Keap1 expression level after 3 hrs in presence of DTT for 1 hr prior to compound treatment by Western blot analysis; in short: as §3
Chain of Keap1/Nrf2 (Homo sapiens) (Q14145 whole entry, looked up, one chain of several): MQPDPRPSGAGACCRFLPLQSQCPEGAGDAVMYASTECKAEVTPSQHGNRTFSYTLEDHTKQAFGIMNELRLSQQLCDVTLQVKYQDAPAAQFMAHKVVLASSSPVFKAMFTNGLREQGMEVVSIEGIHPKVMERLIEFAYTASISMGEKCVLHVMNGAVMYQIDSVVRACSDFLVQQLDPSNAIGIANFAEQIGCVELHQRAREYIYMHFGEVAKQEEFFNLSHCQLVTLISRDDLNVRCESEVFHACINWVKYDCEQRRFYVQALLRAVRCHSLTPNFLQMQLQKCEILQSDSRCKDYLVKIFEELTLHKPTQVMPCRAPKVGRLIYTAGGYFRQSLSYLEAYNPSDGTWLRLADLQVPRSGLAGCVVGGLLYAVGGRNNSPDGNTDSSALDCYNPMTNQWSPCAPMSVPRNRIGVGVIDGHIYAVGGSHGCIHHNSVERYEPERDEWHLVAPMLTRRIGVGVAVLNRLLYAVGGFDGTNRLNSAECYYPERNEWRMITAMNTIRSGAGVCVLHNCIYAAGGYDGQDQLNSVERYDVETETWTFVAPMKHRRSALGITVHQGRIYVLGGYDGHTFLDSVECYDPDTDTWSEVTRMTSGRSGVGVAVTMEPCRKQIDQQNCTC

Chain of Kelch-like ECH-associated protein 1 (Homo sapiens) (Q14145 whole entry): as the sequence (Q14145 whole entry, looked up, one chain of several) above

CC(C)(C(=O)/C=C/c1ccc(O)c(O)c1)C(=O)/C=C/c1ccc(O)c(O)c1
Activity [1]: inactive
Activity [2]: Tde
Activity [3]: Active
Activity [4]: inactive
Activity [5]: inactive
Activity [6]: Dose-dependent effect
Activity [7]: inactive
Activity [8]: Active
Activity (HepG2): Non-Toxic
Activity [9]: Dose-dependent effect
Activity [10]: Active
Activity [11]: Tde
Activity [12]: inactive
Activity [13]: inactive
Activity [14]: inactive
Activity [15]: inactive
fold change (FC) [16]: 2.6
Activity [17]: Active
inhibition [18]: inactive
